# Screening results as filed in PubChem BioAssay.
# Shown are actives, neighbours in structure and some others; about 3.5% of the full set was active somewhere.
# MrgX1 ag = activates human MrgX1 receptor signaling; MrgX1-HEK293 cells, Fluo-4 calcium fluorescence, agonist mode; active compounds read high; B-score at 10 µM; 310,000 compounds, 0.44% hits;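 active = calcium response B-score plate-corrected fluorescence ratio at least 3 library SD, with starting fluorescence B-score inside 5 SD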
#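 System: HEK293 cells stably expressing human MrgX1 receptor; Dosing: test compound in the initial addition of three; Schedule: overnight plating, then 30 min 37 °C plus 30 min room-temperature dye loading; Detection: kinetic calcium dye fluorescence, Fluo-4 NW; Controls: per-plate positive and negative controls for Z′ factor.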
# RGS4 inh = inhibitors of human RGS4; HEK293 M3R/RGS4 inducible, Fluo-4 calcium flux; active compounds read high; triggered by carbachol at its EC20; B-score at 10 µM; 310,000 compounds, 0.45% hits; AID 463165;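 active = B-score, a plate-corrected calcium signal, over three deviations above library mean, with baseline fluorescence within five deviations of library mean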;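 note: RGS4 expression induced by doxycycline in cells with stable M3 receptor; B-score is computed from the integrated fluorescence ratio over baseline after carbachol; higher B-score means a larger calcium signal and so more RGS4 inhibition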
# Target sequence (P49798 whole entry, looked up): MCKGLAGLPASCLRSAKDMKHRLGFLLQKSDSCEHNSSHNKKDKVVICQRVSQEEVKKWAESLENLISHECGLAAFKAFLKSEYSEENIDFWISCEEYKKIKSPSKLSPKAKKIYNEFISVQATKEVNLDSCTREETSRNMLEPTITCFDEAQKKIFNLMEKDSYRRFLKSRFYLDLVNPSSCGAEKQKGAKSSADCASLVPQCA
# MrgX1 PAM = allosterically activates human MrgX1 receptor signaling | Q96LB2 | MrgX1-HEK293, Fluo-4 calcium flux, FDSS; active compounds read high | B-score at 10 µM | AID 588675 | 310,000 compounds, 0.63% hits;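 active = plate-corrected calcium response at least 3 library SD above typical, normal starting fluorescence, not activating the receptor alone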;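 note: compound read alongside a low EC10 to EC30 dose of BAM8-22 agonist; peak minus trough fluorescence over baseline measured at the second addition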
# RGS4 pot = potentiators or activators of RGS4. HEK293 M3R/inducible RGS4, carbachol calcium flux Fluo4; active compounds read low. B-score at 10 µM. 310,000 compounds, 0.92% hits;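 active = B-score of the integrated calcium signal more than 4 SD below the library mean, with starting fluorescence not abnormally high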;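 note: negative B-score means reduced calcium response which marks RGS4 activation or potentiation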
#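 test system = M3R-expressing HEK293 line, RGS4 induced by doxycycline | probe or stimulus = carbachol at ECmax as muscarinic agonist stimulus | timing = dye loading 30 min 37 °C, buffer rest 30 min RT | signal = calcium dye Fluo4 fluorescence | evaluation = B score from integrated fluorescence ratio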
# MrgX1 antagonist = antagonists of human MrgX1 receptor; MRGX1-HEK293 calcium flux, Fluo-4, BAM8-22 antagonism; active compounds read low; B-score at 10 µM; 310,000 compounds, 1.3% hits;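 active = calcium-response B-score plate-corrected more than 3 library SD below zero, starting fluorescence within 5 deviations, no agonist response on first addition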;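 note: peak minus trough fluorescence over baseline after final BAM8-22 challenge near maximal dose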
# * = called active by the depositor; i = inactive; / = no result given.
SMILES,MrgX1 ag,RGS4 inh,MrgX1 PAM,RGS4 pot,MrgX1 antagonist
COc1ccccc1NC(=S)N/N=C/c1ccc(O)cc1,i,i,9*,i,i
CN1CCCN(c2ncnc3scc(-c4ccc(F)cc4)c23)CC1,i,i,i,i,i
CC1CCN(c2cc(C#N)c(C#N)cc2[N+](=O)[O-])CC1,i,i,11*,i,i
CCc1cc2c(-c3ccccc3)cc(=O)oc2c(CN2CCOCC2)c1O,43*,i,i,i,i
CCCCOc1ccc(Br)cc1/C(C)=N/NC1=NCCN1,i,i,i,-8.1*,i
CC(C)Sc1nc(N2CCCC2)c2c(c1C#N)CC(C)(C)OC2,i,i,i,-7.2*,i
Cc1[nH]n(-c2ccccc2)c(=O)c1C(C[N+](=O)[O-])c1ccccc1Cl (stereo not given),46*,i,i,i,i
CCOC(=O)N1CCN(S(=O)(=O)c2cc(Br)cnc2N)CC1,i,i,i,-7.4*,i
CCC(=O)Nc1cc(C(F)(F)F)ccc1N1CCOCC1,i,i,i,i,i
CCCC(=O)OCCNC(=O)c1cc2ccccc2oc1=O,i,i,i,i,-5.4*
Cc1csc(NC(=O)CSC2=NS(=O)(=O)c3ccccc3N2)n1,i,i,i,i,i
Cc1ccccc1OCCC(=O)OCC(=O)NCCNC(=O)COC(=O)CCOc1ccccc1C,i,i,i,i,i
O=C(O)CCC(=O)NNc1nc2ccccc2nc1-c1ccccc1,i,i,i,i,i
COc1ccc(CN(C(=O)CSc2nnc(-c3c[nH]c4ccccc34)o2)c2ccc(F)cc2)cc1OC,i,i,i,-8.4*,i
COc1ccc(Oc2cc(NN3CCCCC3)c([N+](=O)[O-])cc2[N+](=O)[O-])cc1OC,i,i,i,-8.2*,i
COC(=O)c1cnn(-c2ccccc2)c1N,i,i,i,i,i
Cc1cccc2sc(NC(=O)C3CCN(S(=O)(=O)c4cc([N+](=O)[O-])ccc4Cl)CC3)nc12,i,i,i,i,-6.8*
CCOc1cccc2cc(-c3nnc(NCc4ccco4)s3)c(=O)oc12,i,i,i,i,-4.8*
O=C(/C=C/c1ccc(OC(F)F)cc1)Nc1cccc(S(=O)(=O)NC2=NCCCCC2)c1,i,i,i,i,-8.2*
CC1(OC(=O)c2ccco2)C(=O)C=C2C=C(C3CC3)OC=C2C1=O (stereo not given),i,i,i,i,-5*
Oc1ccc(N=C/C=C/c2ccc(Br)cc2)cc1-c1nc2ccccc2s1,i,6.2*,i,i,i
CCC(C)N(CC(=O)Nc1cccc(C)c1C)C(=O)CCl (stereo not given),i,i,i,i,i
O=C(Nc1nc2c(F)cc(F)cc2s1)c1ccc([N+](=O)[O-])o1,i,i,8.6*,i,i
Cc1nnc(SCC(=O)NC(=O)NC(C)C)s1,i,i,i,i,i
Cc1ccc(C(=O)Nc2ccncc2)c(C)c1,i,i,i,i,i
SMILES,MrgX1 ag,RGS4 inh,MrgX1 PAM,RGS4 pot,MrgX1 antagonist
COc1ccc(-c2cn(CCC(=O)NCc3ccc(C)cc3)c(CCN)n2)cc1,i,i,i,i,i
CCOc1ccc2nc(NCCNC(=O)C(C)C)c(C)cc2c1,i,i,i,-7.4*,i
NC(=O)c1sc2nc(-c3cccs3)ccc2c1N,i,i,i,i,i
COc1ccc(S(=O)(=O)n2[nH]c(=O)c(CCO)c2C)c([N+](=O)[O-])c1,i,i,7.9*,i,i
CC(C)OCCCN(C)C1CCN(S(=O)(=O)c2csc(C(N)=O)c2)CC1,i,i,i,i,i
CN1C(=O)c2ccc(NC(=O)CCS(=O)(=O)c3ccccc3)cc2C1=O,i,i,i,i,i
Cc1ccsc1C(=O)NCCc1nnc2ccccn12,i,i,i,i,i
COc1ccc(S(=O)(=O)N2CCOCC2)cc1NC(=O)Cn1nnc2ccccc2c1=O,i,i,i,i,i
Cc1onc(-c2ccccc2)c1C(=O)N/N=C/C=C/c1ccccc1,i,i,i,i,i
